Results on two compounds are retold here after ChEMBL document CHEMBL1144823, “Blood-brain barrier penetration by two dermorphin tetrapeptide analogues: role of lipophilicity vs structural flexibility” (J Med Chem, 2008).

Each structure is given as a SMILES string. The source made the active and inactive calls. Where a SMILES comes first, the peptide text is derived from it. [ ]: non-standard residue; d: D form. dNMeA = CN[C@H](C)C(=O)O; Sar = CNCC(=O)O

Test [1] has as its target Mu-type opioid receptor (Rattus norvegicus, UniProt P33535). The experiment in a line: Displacement of [3H]naloxone from mu opioid receptor in rat brain membrane. It counts as cell membranes. In a few lines: (§1)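 Competitive displacement on rat brain membranes: [³H]naloxone for mu sites and [³H]deltorphin II for delta sites, giving IC50 values. Selectivity is expressed as IC50(mu)/IC50(delta).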
For orientation: Loss of bound radioactivity is the signal in a displacement assay; it reports binding, not function.

Test [2] has as its target Delta-type opioid receptor (Rattus norvegicus, UniProt P33533). The experiment in a line: Displacement of [3H]deltorphin2 from delta opioid receptor in rat brain membrane. It counts as cell membranes. In a few lines: as §1
The target of test [3] is Kappa-type opioid receptor (Cavia porcellus) (UniProt P41144). The experiment in a line: Displacement of [3H]U-69593 from kappa opioid receptor in guinea pig brain membrane at 10 uM. The class given is cell membranes. Summed up:
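Displacement of [³H]U69,593 from guinea pig brain membrane sites, with test concentrations up to 10 µM.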

Another test is filed under the species Rattus norvegicus. The experiment in a line: Ratio of IC50 for mu opioid receptor in rat brain to IC50 for delta opioid receptor in rat brain. The class given is tissue-based. Summed up:
as §1

Test [4] deals with Mu-type opioid receptor (Cavia porcellus, UniProt P97266). Put plainly: Agonist activity at mu opioid receptor in guinea pig ileum. It counts as functional, tissue-based. Summed up: (§2)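 Isolated guinea pig ileum and mouse vas deferens preparations. A [Leu⁵]enkephalin standard dose–response curve was run for each ileum and vas preparation. Compound IC50 values were normalized to that standard by a published procedure.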

For test [5], the target named is Delta-type opioid receptor (Mus musculus, UniProt P32300). Put plainly: Agonist activity at delta opioid receptor in mouse vas deferens. The class given is functional, tissue-based. Summed up:
as §2

In test [6] the test system is Mus musculus. The experiment in a line: Analgesic activity in C57 mouse at 2 mg/kg, iv after 15 mins by tail flick test. It counts as functional, organism-based. The arrangement: dose 2 mg/kg. In a few lines: (§3)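 Male C57 mice (20–25 g) housed in groups of five on a 12 h light-dark cycle. Peptide in saline was injected into the tail vein (10 mL/kg total) and flushed with saline; controls received saline. Warm-water (55 °C) tail-flick test, three trials, 15 s cutoff. %MPE = (post − control)/(cutoff − control) × 100, read at baseline, 5, 15, 30, 60 and 120 min. One-way ANOVA at each time point.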
On the technique in general: In hot-plate and tail-flick tests a longer latency is read as antinociception.

Test [7] concerns Mus musculus. Put plainly: Analgesic activity in C57 mouse at 2 mg/kg, iv after 5 mins by tail flick test. The class given is functional, organism-based. Details: dose 2 mg/kg. Summed up:
as §3

What is called IC50 is the midpoint of a concentration-inhibition curve.

Chain of Mu-type opioid receptor (Cavia porcellus, UniProt P97266) (P97266 whole entry): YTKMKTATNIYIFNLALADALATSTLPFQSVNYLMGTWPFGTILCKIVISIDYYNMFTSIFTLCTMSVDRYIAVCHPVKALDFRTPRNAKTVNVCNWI
Chain of Kappa-type opioid receptor (Cavia porcellus) (P41144 whole entry): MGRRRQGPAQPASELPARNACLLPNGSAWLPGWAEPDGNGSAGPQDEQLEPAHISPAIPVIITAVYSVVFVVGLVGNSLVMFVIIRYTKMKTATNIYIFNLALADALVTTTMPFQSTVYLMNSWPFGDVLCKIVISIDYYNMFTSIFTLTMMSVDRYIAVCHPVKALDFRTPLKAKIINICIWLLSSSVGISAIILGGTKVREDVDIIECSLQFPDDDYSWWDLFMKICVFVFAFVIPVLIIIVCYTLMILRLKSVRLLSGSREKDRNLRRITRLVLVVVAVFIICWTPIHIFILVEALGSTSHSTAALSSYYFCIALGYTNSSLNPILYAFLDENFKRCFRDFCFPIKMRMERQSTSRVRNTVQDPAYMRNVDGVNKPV
Chain of Delta-type opioid receptor (Mus musculus, UniProt P32300) (P32300 whole entry): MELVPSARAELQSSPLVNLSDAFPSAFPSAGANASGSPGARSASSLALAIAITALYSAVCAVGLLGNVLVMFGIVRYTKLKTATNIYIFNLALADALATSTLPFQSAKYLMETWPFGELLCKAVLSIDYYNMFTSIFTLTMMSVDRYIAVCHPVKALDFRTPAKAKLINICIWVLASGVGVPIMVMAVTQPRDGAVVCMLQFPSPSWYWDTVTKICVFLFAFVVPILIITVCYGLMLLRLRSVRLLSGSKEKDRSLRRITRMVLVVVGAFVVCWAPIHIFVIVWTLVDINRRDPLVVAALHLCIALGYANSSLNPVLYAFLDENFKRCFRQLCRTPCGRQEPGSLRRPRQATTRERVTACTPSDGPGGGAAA
Chain of Delta-type opioid receptor (Rattus norvegicus, UniProt P33533) (P33533 whole entry): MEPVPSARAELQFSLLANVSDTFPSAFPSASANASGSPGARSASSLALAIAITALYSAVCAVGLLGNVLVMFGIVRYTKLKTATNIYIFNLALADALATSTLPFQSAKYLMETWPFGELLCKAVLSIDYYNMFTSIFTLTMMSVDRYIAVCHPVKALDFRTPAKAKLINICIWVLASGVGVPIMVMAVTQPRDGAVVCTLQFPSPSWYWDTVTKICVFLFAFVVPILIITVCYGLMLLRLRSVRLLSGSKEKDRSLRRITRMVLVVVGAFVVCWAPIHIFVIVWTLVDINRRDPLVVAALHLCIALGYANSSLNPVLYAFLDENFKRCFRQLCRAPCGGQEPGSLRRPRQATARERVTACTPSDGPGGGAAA
Chain of Mu-type opioid receptor (Rattus norvegicus, UniProt P33535) (P33535 whole entry): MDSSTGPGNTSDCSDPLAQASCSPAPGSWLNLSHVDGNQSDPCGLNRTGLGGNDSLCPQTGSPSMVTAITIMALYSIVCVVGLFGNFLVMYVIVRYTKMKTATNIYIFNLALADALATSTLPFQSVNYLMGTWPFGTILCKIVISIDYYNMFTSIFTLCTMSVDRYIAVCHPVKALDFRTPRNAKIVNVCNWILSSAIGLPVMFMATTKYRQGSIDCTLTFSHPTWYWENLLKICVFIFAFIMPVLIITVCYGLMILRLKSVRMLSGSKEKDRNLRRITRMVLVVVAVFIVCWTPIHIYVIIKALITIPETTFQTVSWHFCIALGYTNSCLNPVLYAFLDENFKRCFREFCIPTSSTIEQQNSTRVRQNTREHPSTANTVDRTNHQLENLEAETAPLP

In the case of `C[C@H](C(=O)N[C@@H](Cc1ccccc1)C(=O)N(C)CC(N)=O)N(C)C(=O)[C@@H](N)Cc1ccc(O)cc1` (H-Y[dNMeA]F[Sar]-NH2), the IC50 on Mu-type opioid receptor [1] is 28.1 µM; in test [2], 7.1 µM; at Mu-type opioid receptor [4] it was 22 µM; in test [5], 79.7 µM. For the same compound, the result in test [3] was inactive. The Ratio IC50 in the test listed under Rattus norvegicus is 3.96. Moreover, the result in the test on Mus musculus [6] and in the test with Mus musculus [7] was Active.

As to `C[C@H](C(=O)N[C@H]1Cc2ccccc2CN(CC(N)=O)C1=O)N1Cc2cc(O)ccc2C[C@H](N)C1=O`, the IC50 at Mu-type opioid receptor [1] worked out at 20.8 µM; in test [2], 17.8 µM; at Mu-type opioid receptor [4] it was 3.64 µM; in test [5], 30.3 µM. Besides, the outcome in test [3] was inactive. Moreover, the Ratio IC50 in the test filed under Rattus norvegicus turned out to be 1.17.
